24 compounds from ChEMBL document CHEMBL2384914, “Synthetic tactics of new class of 4-aminothieno[2,3-d]pyrimidine-6-carbonitrile derivatives acting as antimicrobial agents” (2013) can be followed below.

One experiment has as its system Candida albicans. The experiment in a line: Antifungal activity against Candida albicans MTCC 227 assessed as growth inhibition by broth microdilution method. Format: functional. A digest of the protocol: (§1)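 Fungal MTCC cultures were tested by broth microdilution with DMSO-diluted drug in serial dilutions, as a primary screen followed by a second dilution set for actives. MIC was the lowest concentration inhibiting growth. Each experiment was run three times and the MICs averaged.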
Background: Dilution methods test growth across graded concentrations, often in twofold steps.

The subject of another experiment is Pseudomonas aeruginosa. The experiment in a line: Antibacterial activity against Pseudomonas aeruginosa MTCC 441 assessed as growth inhibition by broth microdilution method. It counts as functional.
A further experiment has as its system Staphylococcus aureus. Kind of experiment: Antibacterial activity against Staphylococcus aureus MTCC 96 assessed as growth inhibition by broth microdilution method. Format: functional.
Another experiment has as its system Streptococcus pyogenes. Kind of experiment: Antibacterial activity against Streptococcus pyogenes MTCC 442 assessed as growth inhibition by broth microdilution method. Format: functional.
In another experiment the test system is Escherichia coli. The experiment in a line: Antibacterial activity against Escherichia coli MTCC 443 assessed as growth inhibition by broth microdilution method. It counts as functional.
A further experiment relates to Aspergillus niger. Kind of experiment: Antifungal activity against Aspergillus niger MTCC 282 assessed as growth inhibition by broth microdilution method. It counts as functional. A digest of the protocol: as §1
In experiment [1] the test system is Aspergillus clavatus. The experiment in a line: Antifungal activity against Aspergillus clavatus MTCC 1323 assessed as growth inhibition by broth microdilution method. It counts as functional.
Experiment [2] concerns Aspergillus clavatus. As to conditions: MTCC 1323.

By MIC is commonly meant the lowest concentration found to suppress growth.

Take `NC(=O)c1sc(N)c(C(N)=O)c1-c1ccc(Cl)cc1`: the MIC in the experiment on Candida albicans is 500 µg/mL; with Pseudomonas aeruginosa, 250 µg/mL; in the experiment with Staphylococcus aureus it was 250 µg/mL; in the experiment with Streptococcus pyogenes, 200 µg/mL; in the experiment with Escherichia coli, 200 µg/mL; with Aspergillus niger, above 1000 µg/mL. In the experiment with Aspergillus clavatus [1], the MIC is above 1000 µg/mL.

Regarding `Cc1ccccc1Nc1ncnc2sc(C#N)c(-c3ccc(Cl)cc3)c12`, the MIC in the experiment with Candida albicans is above 1000 µg/mL; in the experiment on Pseudomonas aeruginosa it was 200 µg/mL; with Staphylococcus aureus it was 250 µg/mL; in the experiment on Streptococcus pyogenes, 125 µg/mL; with Escherichia coli it was 200 µg/mL; in the experiment on Aspergillus niger, above 1000 µg/mL. Also, the MIC with Aspergillus clavatus [1] is above 1000 µg/mL.

For `O=C(O)c1cn(C2CC2)c2cc(N3CCNCC3)c(F)cc2c1=O` [CIPROFLOXACIN], the MIC was determined as 50 µg/mL in the experiment with Staphylococcus aureus, 50 µg/mL in the experiment on Streptococcus pyogenes and 25 µg/mL in the experiment with Escherichia coli.

For `N#Cc1sc2ncnc(Nc3ccccc3Cl)c2c1-c1ccc(Cl)cc1`, the MIC is 500 µg/mL in the experiment with Candida albicans; 62.5 µg/mL with Pseudomonas aeruginosa; 200 µg/mL with Staphylococcus aureus; 100 µg/mL in the experiment on Streptococcus pyogenes; 125 µg/mL in the experiment with Escherichia coli; above 1000 µg/mL in the experiment on Aspergillus niger. Besides, the MIC with Aspergillus clavatus [1] is above 1000 µg/mL.

For the compound `N#Cc1sc2ncnc(N3CCNCC3)c2c1-c1ccc(Cl)cc1`, the MIC in the experiment with Candida albicans was 1000 µg/mL; with Pseudomonas aeruginosa, 250 µg/mL; in the experiment on Staphylococcus aureus, 62.5 µg/mL; in the experiment on Streptococcus pyogenes it was 100 µg/mL; in the experiment on Escherichia coli, 125 µg/mL; with Aspergillus niger, 1000 µg/mL. In addition, in the experiment on Aspergillus clavatus [1], the MIC was above 1000 µg/mL.

Turning to `N#Cc1sc2ncnc(NCc3ccccc3)c2c1-c1ccc(Cl)cc1`, the MIC with Candida albicans is 1000 µg/mL; in the experiment with Pseudomonas aeruginosa it was 250 µg/mL; in the experiment on Staphylococcus aureus it was 100 µg/mL; in the experiment on Streptococcus pyogenes it was 125 µg/mL; with Escherichia coli, 250 µg/mL; with Aspergillus niger it was 1000 µg/mL. Further, the MIC with Aspergillus clavatus [1] is 1000 µg/mL.

With `N#Cc1sc2ncnc(N3CCOCC3)c2c1-c1ccc(Cl)cc1`, the MIC in the experiment on Candida albicans was 1000 µg/mL; in the experiment on Pseudomonas aeruginosa, 200 µg/mL; with Staphylococcus aureus, 250 µg/mL; with Streptococcus pyogenes it was 250 µg/mL; with Escherichia coli, 125 µg/mL; in the experiment on Aspergillus niger, above 1000 µg/mL. In addition, the MIC with Aspergillus clavatus [1] is above 1000 µg/mL.

On to `CCN(CC)c1ncnc2sc(C#N)c(-c3ccc(Cl)cc3)c12`, for which the MIC was 1000 µg/mL in the experiment on Candida albicans; 250 µg/mL with Pseudomonas aeruginosa; 200 µg/mL with Staphylococcus aureus; 200 µg/mL in the experiment with Streptococcus pyogenes; 200 µg/mL in the experiment on Escherichia coli; above 1000 µg/mL in the experiment with Aspergillus niger. Also, the MIC in the experiment with Aspergillus clavatus [1] was above 1000 µg/mL.

As for GENTAMICIN, the MIC in the experiment on Pseudomonas aeruginosa was 1 µg/mL; in the experiment with Staphylococcus aureus, 0.25 µg/mL; in the experiment with Streptococcus pyogenes, 0.5 µg/mL; in the experiment with Escherichia coli, 0.05 µg/mL.

`Cc1cccc(Nc2ncnc3sc(C#N)c(-c4ccc(Cl)cc4)c23)c1`: the MIC in the experiment on Candida albicans is above 1000 µg/mL; in the experiment on Pseudomonas aeruginosa it was 200 µg/mL; in the experiment with Staphylococcus aureus, 250 µg/mL; in the experiment with Streptococcus pyogenes it was 250 µg/mL; in the experiment on Escherichia coli, 250 µg/mL; with Aspergillus niger it was above 1000 µg/mL. The MIC in the experiment with Aspergillus clavatus [1] is above 1000 µg/mL.

With `N#Cc1sc2ncnc(Cl)c2c1-c1ccc(Cl)cc1`, the MIC with Candida albicans is 1000 µg/mL; in the experiment on Pseudomonas aeruginosa, 250 µg/mL; in the experiment on Staphylococcus aureus it was 100 µg/mL; with Streptococcus pyogenes, 250 µg/mL; with Escherichia coli, 200 µg/mL; with Aspergillus niger it was 1000 µg/mL. Besides, the MIC with Aspergillus clavatus [1] was 1000 µg/mL.

For the compound `N#Cc1sc2ncnc(N3CCN(c4nsc5ccccc45)CC3)c2c1-c1ccc(Cl)cc1`, the MIC is 500 µg/mL with Candida albicans; 250 µg/mL with Pseudomonas aeruginosa; 200 µg/mL with Staphylococcus aureus; 200 µg/mL in the experiment with Streptococcus pyogenes; 100 µg/mL in the experiment with Escherichia coli; above 1000 µg/mL in the experiment with Aspergillus niger. Also, the MIC with Aspergillus clavatus [1] is above 1000 µg/mL.

As to `N#Cc1sc2nc[nH]c(=O)c2c1-c1ccc(Cl)cc1`, the MIC is 500 µg/mL with Candida albicans; 62.5 µg/mL with Pseudomonas aeruginosa; 200 µg/mL in the experiment with Staphylococcus aureus; 250 µg/mL in the experiment with Streptococcus pyogenes; 100 µg/mL with Escherichia coli; above 1000 µg/mL with Aspergillus niger. Further, the MIC with Aspergillus clavatus [1] is above 1000 µg/mL.

Take `N#Cc1sc2ncnc(N3CCN(c4cccc(Cl)c4Cl)CC3)c2c1-c1ccc(Cl)cc1`: the MIC in the experiment on Candida albicans amounted to 1000 µg/mL; with Pseudomonas aeruginosa, 100 µg/mL; in the experiment on Staphylococcus aureus it was 250 µg/mL; with Streptococcus pyogenes, 250 µg/mL; in the experiment with Escherichia coli, 200 µg/mL; in the experiment with Aspergillus niger, 500 µg/mL. In addition, the MIC in the experiment with Aspergillus clavatus [1] was found to be 1000 µg/mL.

`N#Cc1sc2ncnc(N3CCCCC3)c2c1-c1ccc(Cl)cc1`: the MIC was 250 µg/mL with Candida albicans; 250 µg/mL with Pseudomonas aeruginosa; 125 µg/mL in the experiment with Staphylococcus aureus; 200 µg/mL in the experiment on Streptococcus pyogenes; 250 µg/mL in the experiment with Escherichia coli; above 1000 µg/mL with Aspergillus niger. The MIC in the experiment on Aspergillus clavatus [1] was above 1000 µg/mL.

For the compound `CCn1cc(C(=O)O)c(=O)c2cc(F)c(N3CCNCC3)cc21` [NORFLOXACIN], the MIC in the experiment with Pseudomonas aeruginosa, with Staphylococcus aureus, with Streptococcus pyogenes and in the experiment with Escherichia coli was 10 µg/mL each time.

As for `NC(=O)c1sc2nc[nH]c(=O)c2c1-c1ccc(Cl)cc1`, the MIC with Candida albicans was above 1000 µg/mL; in the experiment with Pseudomonas aeruginosa, 200 µg/mL; in the experiment on Staphylococcus aureus it was 200 µg/mL; with Streptococcus pyogenes, 200 µg/mL; in the experiment on Escherichia coli, 125 µg/mL; in the experiment on Aspergillus niger it was 250 µg/mL. In addition, the MIC in the experiment on Aspergillus clavatus [1] is 500 µg/mL.

With `N#Cc1sc2ncnc(Nc3cccc(Cl)c3)c2c1-c1ccc(Cl)cc1`, the MIC in the experiment on Candida albicans was above 1000 µg/mL; in the experiment on Pseudomonas aeruginosa it was 100 µg/mL; with Staphylococcus aureus it was 200 µg/mL; in the experiment on Streptococcus pyogenes it was 250 µg/mL; in the experiment on Escherichia coli it was 100 µg/mL; in the experiment with Aspergillus niger, 500 µg/mL. The MIC in the experiment on Aspergillus clavatus [1] was found to be 500 µg/mL.

Consider `O=C(N[C@H](CO)[C@H](O)c1ccc([N+](=O)[O-])cc1)C(Cl)Cl` [CHLORAMPHENICOL], for which the MIC in the experiment with Pseudomonas aeruginosa, in the experiment with Staphylococcus aureus, with Streptococcus pyogenes and with Escherichia coli was 50 µg/mL throughout.

Take `N#Cc1sc2ncnc(N3CCN(C(=O)C4COc5ccccc5O4)CC3)c2c1-c1ccc(Cl)cc1` (stereo not drawn): the MIC in the experiment with Candida albicans was 250 µg/mL; in the experiment with Pseudomonas aeruginosa, 250 µg/mL; in the experiment on Staphylococcus aureus, 100 µg/mL; in the experiment on Streptococcus pyogenes, 125 µg/mL; in the experiment on Escherichia coli it was 100 µg/mL; in the experiment on Aspergillus niger, 1000 µg/mL. Also, the MIC in the experiment with Aspergillus clavatus [1] was determined as 1000 µg/mL.

`CCOC(=O)N1CCN(c2ncnc3sc(C#N)c(-c4ccc(Cl)cc4)c23)CC1`: the MIC was above 1000 µg/mL with Candida albicans; 100 µg/mL in the experiment on Pseudomonas aeruginosa; 250 µg/mL with Staphylococcus aureus; 250 µg/mL in the experiment with Streptococcus pyogenes; 62.5 µg/mL in the experiment with Escherichia coli; 1000 µg/mL in the experiment on Aspergillus niger. Besides, in the experiment on Aspergillus clavatus [1], the minimal inhibitory concentration (MIC) worked out at 1000 µg/mL.

Consider `COC1=CC(=O)C[C@@H](C)[C@]12Oc1c(Cl)c(OC)cc(OC)c1C2=O` [GRISEOFULVIN], for which the values for the MIC in the experiment on Candida albicans, in the experiment on Aspergillus niger and in the experiment on Aspergillus clavatus [1] were 500 µg/mL, 100 µg/mL and 100 µg/mL, respectively.

With `CC1(C)S[C@@H]2[C@H](NC(=O)[C@H](N)c3ccccc3)C(=O)N2[C@H]1C(=O)O` [AMPICILLIN], the MIC came out at 250 µg/mL in the experiment on Staphylococcus aureus, 100 µg/mL with Streptococcus pyogenes and 100 µg/mL in the experiment with Escherichia coli.

Turning to NYSTATIN, the MIC with Candida albicans, with Aspergillus clavatus [2] and in the experiment on Aspergillus niger was 100 µg/mL throughout.
